Measured values taken from ChEMBL document CHEMBL3856258, “Phosphonate-based irreversible inhibitors of human γ-glutamyl transpeptidase (GGT). GGsTop is a non-toxic and highly selective inhibitor with critical electrostatic interaction with an active-site residue Lys562 for enhanced inhibitory activity” (Bioorg Med Chem, 2016).

Legend:
[1] = Cytotoxicity against CHL cells assessed as growth rate at 84.5 ug/ml preincubated for 6 hrs followed by 18 hrs incubation in fresh medium in absence of S9 fraction by MTT assay relative to control; type: toxicity, cell-based, Cricetulus griseus; settings: chinese hamster, read-out: Activity
[2] = Cytotoxicity against human CCD-1059SK cells assessed as morphological change up to 1 mM after 24 hrs by inverted microscopic analysis; type: toxicity, cell-based
Summary of the method: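 Human skin fibroblasts (CCD-1059SK), passages 10–20, grown in DMEM with 10% FBS and antibiotics at 37 °C under 5% CO2. Plated at 3 × 10^4 cells/mL on chamber slides and pre-incubated 24 h. Then exposed 24 h to 0, 5, 10, 20, 50 or 1000 µM in DMEM (from aqueous solution); water-only control. Morphology checked by inverted microscopy.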

[3] = tested on: Salmonella typhimurium; assay: Genotoxicity in Salmonella typhimurium TA1535 assessed as number of revertant colonies per plate at 61.7 ug/plate after 20 mins in absence of S9 fraction by Ames test (reference value: 15); type: toxicity, organism-based; settings: salmonella enterica subsp. enterica serovar typhimurium
[4] = Cytotoxicity against CHL cells assessed as growth rate at 84.5 ug/ml after 24 hrs in absence of S9 fraction by MTT assay relative to control; type: toxicity, cell-based, Cricetulus griseus; settings: chinese hamster, read-out: Activity
[5] = Cytotoxicity against CHL cells assessed as chromatid gap at 3300 ug/ml preincubated for 6 hrs followed by 18 hrs incubation in fresh medium in presence of S9 fraction by Giemsa-staining-based microscopic analysis; type: toxicity, cell-based, Cricetulus griseus; settings: chinese hamster
[6] = tested on: Escherichia coli; assay: Genotoxicity in Escherichia coli WP2uvrA assessed as number of revertant colonies per plate at 185 ug/plate after 20 mins in absence of S9 fraction by Ames test (reference value: 24); type: toxicity; settings: s9, 20 min
[7] = Cytotoxicity against CHL cells assessed as growth rate at 84.5 ug/ml preincubated for 6 hrs followed by 18 hrs incubation in fresh medium in presence of S9 fraction by MTT assay relative to control; type: toxicity, cell-based, Cricetulus griseus; settings: chinese hamster, read-out: Activity
[8] = Cytotoxicity against CHL cells assessed as structural aberrations at 3300 ug/ml after 24 hrs by Giemsa-staining-based microscopic analysis; type: toxicity, cell-based, Cricetulus griseus; settings: chinese hamster
[9] = Cytotoxicity against CHL cells assessed as growth rate at 5.41 ug/ml preincubated for 6 hrs followed by 18 hrs incubation in fresh medium in presence of S9 fraction by MTT assay relative to control; type: toxicity, cell-based, Cricetulus griseus; settings: chinese hamster, read-out: Activity
[10] = Cytotoxicity against CHL cells assessed as chromatid gap at 1650 ug/ml preincubated for 6 hrs followed by 18 hrs incubation in fresh medium in presence of S9 fraction by Giemsa-staining-based microscopic analysis; type: toxicity, cell-based, Cricetulus griseus; settings: chinese hamster
[11] = Cytotoxicity against CHL cells assessed as number of cells with numerical aberrations at 1650 ug/ml after 24 hrs by Giemsa staining-based microscopic analysis relative to control; type: toxicity, cell-based, Cricetulus griseus; settings: chinese hamster
[12] = tested on: Salmonella typhimurium; assay: Genotoxicity in Salmonella typhimurium TA98 assessed as number of revertant colonies per plate at 5000 ug/plate after 20 mins in absence of S9 fraction by Ames test (reference value: 21); type: toxicity, organism-based; settings: salmonella enterica subsp. enterica serovar typhimurium
[13] = Cytotoxicity against CHL cells assessed as structural aberrations at 3300 ug/ml preincubated for 6 hrs followed by 18 hrs incubation in fresh medium in presence of S9 fraction by Giemsa-staining-based microscopic analysis; type: toxicity, cell-based, Cricetulus griseus; settings: chinese hamster
[14] = species on record: Homo sapiens; assay: Irreversible inhibition of human GGT using gamma-Glu-AMC as substrate assessed as association rate constant by […] analysis
Summary of the method: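 The enzyme source was a commercial human GGT preparation carrying bovine serum albumin as stabilizer (GGT <1% of protein). Hydrolytic activity was followed with γ-Glu-AMC as substrate. Irreversible inactivation was expressed as kon, the second-order rate constant for the inhibitor–enzyme reaction.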

[15] = tested on: Escherichia coli; assay: Genotoxicity in Escherichia coli WP2uvrA assessed as number of revertant colonies per plate at 1667 ug/plate after 20 mins in presence of S9 fraction by Ames test (reference value: 26); type: toxicity; settings: s9, 20 min
[16] = tested on: Salmonella typhimurium; assay: Genotoxicity in Salmonella typhimurium TA98 assessed as number of revertant colonies per plate at 185 ug/plate after 20 mins in presence of S9 fraction by Ames test (reference value: 26); type: toxicity, organism-based; settings: salmonella enterica subsp. enterica serovar typhimurium
[17] = Cytotoxicity against CHL cells assessed as number of cells with numerical aberrations at 825 ug/ml preincubated for 6 hrs followed by 18 hrs incubation in fresh medium in absence of S9 fraction by Giemsa-staining-based microscopic analysis relative to control; type: toxicity, cell-based, Cricetulus griseus; settings: chinese hamster
[18] = tested on: Salmonella typhimurium; assay: Genotoxicity in Salmonella typhimurium TA1537 assessed as number of revertant colonies per plate at 556 ug/plate after 20 mins in absence of S9 fraction by Ames test (reference value: 9); type: toxicity, organism-based; settings: salmonella enterica subsp. enterica serovar typhimurium
[19] = tested on: Salmonella typhimurium; assay: Genotoxicity in Salmonella typhimurium TA98 assessed as number of revertant colonies per plate at 20.6 ug/plate after 20 mins in absence of S9 fraction by Ames test (reference value: 21); type: toxicity, organism-based; settings: salmonella enterica subsp. enterica serovar typhimurium
[20] = Cytotoxicity against CHL cells assessed as growth rate at 5.41 ug/ml after 24 hrs in absence of S9 fraction by MTT assay relative to control; type: toxicity, cell-based, Cricetulus griseus; settings: chinese hamster, read-out: Activity
[21] = tested on: Escherichia coli; assay: Genotoxicity in Escherichia coli WP2uvrA assessed as number of revertant colonies per plate at 61.7 ug/plate after 20 mins in absence of S9 fraction by Ames test (reference value: 24); type: toxicity; settings: s9, 20 min
[22] = tested on: Escherichia coli; assay: Genotoxicity in Escherichia coli WP2uvrA assessed as number of revertant colonies per plate at 556 ug/plate after 20 mins in absence of S9 fraction by Ames test (reference value: 24); type: toxicity; settings: s9, 20 min
[23] = Cytotoxicity against CHL cells assessed as structural aberrations at 3300 ug/ml preincubated for 6 hrs followed by 18 hrs incubation in fresh medium in absence of S9 fraction by Giemsa-staining-based microscopic analysis; type: toxicity, cell-based, Cricetulus griseus; settings: chinese hamster
[24] = species on record: Rattus norvegicus; assay: Cytotoxicity against Wistar rat BSC assessed as reduction in cell viability up to 1 mM after 24 hrs by neutral red method; type: toxicity
[25] = tested on: Escherichia coli; assay: Genotoxicity in Escherichia coli WP2uvrA assessed as number of revertant colonies per plate at 5000 ug/plate after 20 mins in presence of S9 fraction by Ames test (reference value: 26); type: toxicity; settings: s9, 20 min
[26] = tested on: Salmonella typhimurium; assay: Genotoxicity in Salmonella typhimurium TA98 assessed as number of revertant colonies per plate at 5000 ug/plate after 20 mins in presence of S9 fraction by Ames test (reference value: 26); type: toxicity, organism-based; settings: salmonella enterica subsp. enterica serovar typhimurium
[27] = Cytotoxicity against CHL cells assessed as structural aberrations at 825 ug/ml preincubated for 6 hrs followed by 18 hrs incubation in fresh medium in presence of S9 fraction by Giemsa-staining-based microscopic analysis; type: toxicity, cell-based, Cricetulus griseus; settings: chinese hamster
[28] = tested on: Salmonella typhimurium; assay: Genotoxicity in Salmonella typhimurium TA1535 assessed as number of revertant colonies per plate at 185 ug/plate after 20 mins in absence of S9 fraction by Ames test (reference value: 15); type: toxicity, organism-based; settings: salmonella enterica subsp. enterica serovar typhimurium
[29] = tested on: Salmonella typhimurium; assay: Genotoxicity in Salmonella typhimurium TA1535 assessed as number of revertant colonies per plate at 5000 ug/plate after 20 mins in presence of S9 fraction by Ames test (reference value: 13); type: toxicity, organism-based; settings: salmonella enterica subsp. enterica serovar typhimurium
[30] = tested on: Salmonella typhimurium; assay: Genotoxicity in Salmonella typhimurium TA1537 assessed as number of revertant colonies per plate at 1667 ug/plate after 20 mins in absence of S9 fraction by Ames test (reference value: 9); type: toxicity, organism-based; settings: salmonella enterica subsp. enterica serovar typhimurium
[31] = tested on: Escherichia coli; assay: Genotoxicity in Escherichia coli WP2uvrA assessed as number of revertant colonies per plate at 20.6 ug/plate after 20 mins in absence of S9 fraction by Ames test (reference value: 24); type: toxicity; settings: s9, 20 min

COP(=O)(CCC(N)C(=O)O)Oc1cccc(CC(=O)O)c1 (stereo unspecified)
viability at 18 h, 84.5 ug/ml [1]: 102% | Activity [2]: Non-Toxic | Activity [3]: 8 | viability at 24 h, 84.5 ug/ml [4]: 101% | Activity [5]: 0% | Activity [6]: 23 | viability at 18 h, 84.5 ug/ml [7]: 100% | Activity [8]: 1% | viability at 18 h, 5.41 ug/ml [9]: 102% | Activity [10]: 1% | Activity [11]: 0% | Activity [12]: 24 | Activity [13]: 1% | K [14]: 51 M⁻¹ s⁻¹ | Activity [15]: 23 | Activity [16]: 34 | Activity [17]: 0% | Activity [18]: 11 | Activity [19]: 21 | viability at 24 h, 5.41 ug/ml [20]: 105% | Activity [21]: 26 | Activity [22]: 25 | Activity [23]: 1% | Activity [24]: Non-Toxic | Activity [25]: 34 | Activity [26]: 27 | Activity [27]: 1% | Activity [28]: 12 | Activity [29]: 11 | Activity [30]: 10 | Activity [31]: 26
